Measured values as given in ChEMBL document CHEMBL4052828, “Discovery of 4-((7H-Pyrrolo[2,3-d]pyrimidin-4-yl)amino)-N-(4-((4-methylpiperazin-1-yl)methyl)phenyl)-1H-pyrazole-3-carboxamide (FN-1501), an FLT3- and CDK-Kinase Inhibitor with Potentially High Efficiency against Acute Myelocytic Leukemia” (J Med Chem, 2018).

Tests used:
[1] = target: CDK2/Cyclin A1 (Homo sapiens, UniProt P24941); assay: Inhibition of human CDK2/Cyclin A1 using histone H1 as substrate preincubated for 20 mins followed by [gamma-33P]-ATP addition measure after 120 mins by filter binding method; format: protein-complex assay
Method in brief: (§1)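 Compound preincubated with kinase 20 min at room temperature. Filter-binding read-out, curve-fitted IC50; mean ± SD of three independent experiments.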

[2] = target: T1, Receptor-type tyrosine-protein kinase FLT3 (Homo sapiens, UniProt P36888); assay: Inhibition of human FLT3 using EAIYAAPFAKKK as substrate preincubated for 20 mins followed by [gamma-33P]-ATP addition measure after 120 mins by filter binding method; method in brief: as §1
T1 sequence (P36888 whole entry): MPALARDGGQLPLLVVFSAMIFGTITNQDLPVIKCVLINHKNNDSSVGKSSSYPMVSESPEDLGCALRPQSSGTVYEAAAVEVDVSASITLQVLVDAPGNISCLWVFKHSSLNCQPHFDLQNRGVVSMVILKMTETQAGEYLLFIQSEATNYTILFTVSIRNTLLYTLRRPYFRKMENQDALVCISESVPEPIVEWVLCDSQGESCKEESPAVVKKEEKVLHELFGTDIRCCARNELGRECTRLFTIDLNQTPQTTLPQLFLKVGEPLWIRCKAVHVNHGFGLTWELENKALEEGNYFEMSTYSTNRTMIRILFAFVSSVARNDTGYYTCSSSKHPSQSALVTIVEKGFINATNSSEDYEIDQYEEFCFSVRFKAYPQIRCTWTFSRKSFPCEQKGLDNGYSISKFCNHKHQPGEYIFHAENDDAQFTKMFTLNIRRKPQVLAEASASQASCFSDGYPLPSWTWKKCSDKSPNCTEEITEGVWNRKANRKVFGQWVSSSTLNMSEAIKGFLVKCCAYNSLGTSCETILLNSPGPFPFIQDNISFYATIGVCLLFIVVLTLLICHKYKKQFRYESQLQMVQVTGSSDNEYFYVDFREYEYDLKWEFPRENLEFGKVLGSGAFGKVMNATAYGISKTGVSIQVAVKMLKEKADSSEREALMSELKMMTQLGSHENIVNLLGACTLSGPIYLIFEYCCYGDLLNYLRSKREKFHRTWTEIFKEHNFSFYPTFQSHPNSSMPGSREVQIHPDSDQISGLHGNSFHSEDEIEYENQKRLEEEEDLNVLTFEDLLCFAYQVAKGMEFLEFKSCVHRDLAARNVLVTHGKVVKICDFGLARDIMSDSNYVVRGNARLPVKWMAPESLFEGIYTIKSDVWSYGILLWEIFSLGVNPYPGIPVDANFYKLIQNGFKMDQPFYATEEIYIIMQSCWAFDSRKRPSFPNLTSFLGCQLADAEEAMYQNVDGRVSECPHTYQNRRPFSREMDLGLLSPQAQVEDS

[3] = system: MV4-11; assay: Growth inhibition of human MV4-11 cells at 1 uM after 72 hrs by CellTiter-Glo assay relative to control; format: functional; conditions: MV4-11, 72 h, read-out: GI
[4] = target: CDK2/Cyclin A1 (Homo sapiens) (UniProt P24941+P78396); assay: Inhibition of human CDK2/Cyclin A1 assessed as residual activity at 0.123 uM using histone H1 as substrate preincubated for 20 mins followed by [gamma-33P]-ATP addition measure after 120 mins by filter binding method relative to control; format: protein-complex assay
[5] = Lipophilicity, log P of the compound; format: physicochemical; conditions: octanol/water
[6] = system: MV4-11; assay: Growth inhibition of human MV4-11 cells after 72 hrs by CellTiter-Glo assay; format: functional, cell-based; conditions: MV4-11, 72 h
Method in brief: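 MV4-11 cells grown in IMDM with 10% FBS, 2% L-glutamine and 1% pen/strep at 37 °C, 5% CO2. Seeded at 10000 cells/well and exposed to compound at various concentrations for 72 h. Viability read by CellTiter-Glo luminescence.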

[7] = target: Receptor-type tyrosine-protein kinase FLT3 (Homo sapiens) (UniProt P36888); assay: Inhibition of human FLT3 assessed as residual activity at 0.123 uM using EAIYAAPFAKKK as substrate preincubated for 20 mins followed by [gamma-33P]-ATP addition measure after 120 mins by filter binding method relative to control

Row | Structure (SMILES) | IC50 [1] | IC50 [2] | Activity [4] | logP [5] | IC50 [6] | Activity [7] | inhibition of growth at 1 µM [3]
1 | COc1ccc2c(Nc3c[nH]nc3C(=O)Nc3ccc(CN4CCOCC4)cc3)ccnc2c1 |  | 97.4 nM | 75% |  |  |  | 22.2%
2 | O=C(Nc1ccc(CN2CCOCC2)cc1)c1n[nH]cc1Nc1nccc2ccccc12 | 287 nM | 42.4 nM |  |  |  |  | 50.4%
3 | O=C(Nc1c[nH]nc1C(=O)Nc1ccc(CN2CCOCC2)cc1)c1ccccc1 | 318 nM | 42.6 nM |  |  | 450 nM |  | 
4 | O=C(Nc1ccc(CN2CCOCC2)cc1)c1n[nH]cc1Nc1cc(C(F)(F)F)nc2ccccc12 |  |  | 99.7% |  |  | 83.2% | 4.7%
5 | CN1CCN(Cc2ccc(NC(=O)c3n[nH]cc3Nc3ccnc4ccc(Br)cc34)cc2)CC1 | 5.74 nM | 4.84 nM |  |  |  |  | 97.2%
6 | COc1ccc2nccc(Nc3c[nH]nc3C(=O)Nc3ccc(CN4CCN(C)CC4)cc3)c2c1 |  |  | 32.5% |  |  | 10.4% | 64.4%
7 | CCN(CC)Cc1ccc(NC(=O)c2n[nH]cc2Nc2ncnc3sccc23)cc1 | 1.59 nM | 5.36 nM |  |  |  |  | 
8 | O=C(Nc1ccc(CN2CCOCC2)cc1)c1n[nH]cc1Nc1ncnc2ccsc12 | 11.6 nM | 6.15 nM |  |  | 35 nM |  | 
9 | COc1ccc2c(Nc3c[nH]nc3C(=O)Nc3ccc(CN4CCN(C)CC4)cc3)ccnc2c1 | 697 nM | 197 nM |  |  |  |  | 22.6%

Continued, in another order:

Row | IC50 [1] | IC50 [2] | Activity [4] | logP [5] | IC50 [6] | Activity [7] | Structure (SMILES) | inhibition of growth at 1 µM [3]
10 | 8.27 nM | 3.17 nM |  |  |  |  | CN1CCN(Cc2ccc(NC(=O)c3n[nH]cc3Nc3ncnc4ccccc34)cc2)CC1 | 
11 | 4.49 nM | 1.03 nM |  | 1.22 | 53 nM |  | O=C(Nc1ccc(CN2CCNCC2)cc1)c1n[nH]cc1Nc1ncnc2[nH]ccc12 | 
12 | 7.25 nM | 2.06 nM |  |  | 21 nM |  | O=C(Nc1ccc(CN2CCOCC2)cc1)c1n[nH]cc1Nc1ncnc2[nH]ccc12 | 
13 | 29.8 nM | 3.78 nM |  |  |  |  | COc1ccc2ncnc(Nc3c[nH]nc3C(=O)Nc3ccc(CN4CCOCC4)cc3)c2c1 | 53.1%
14 | 4.49 nM | 0.167 nM |  |  |  |  | Cc1csc2ncnc(Nc3c[nH]nc3C(=O)Nc3ccc(CN4CCN(C)CC4)cc3)c12 | 
15 | 58.6 nM | 0.958 nM |  |  |  |  | O=C(Nc1ccc(CN2CCOCC2)cc1)c1n[nH]cc1Nc1nc(Cl)nc2ccccc12 | 91.1%
16 | 5.3 nM | 0.588 nM |  |  | 23 nM |  | O=C(Nc1ccc(CN2CCOCC2)cc1)c1n[nH]cc1Nc1ncnc2ccccc12 | 
17 | 1.08 nM | 1.37 nM |  |  | 11 nM |  | Cc1csc2ncnc(Nc3c[nH]nc3C(=O)Nc3ccc(CN4CCOCC4)cc3)c12 | 
